Results taken from ChEMBL document CHEMBL4257452, “A mini-library system to investigate non-essential residues of lipid-phosphatidylserine (PS) binding peptide-peptoid hybrid PPS1” (Medchemcomm, 2017).
Activity calls are given as the source filed them. The rule behind the calls is not given here. Starred links: 1 amine or outer side, 2 acyl side, 3 side chain; linkers in the order of their positions; H or OH if unused. Positions of bridges follow the written chain, without caps; N, C: chain ends. Non-standard residues stand in square brackets, D forms with d. Residues, ends and D or L forms follow the SMILES beside them. Chains are numbered I, II in the order given. Gly(N-CH2CH2C6H4-4Cl) = O=C(O)CNCCc1ccc(Cl)cc1; Gly(N-piperonyl) = O=C(O)CNCc1ccc2c(c1)OCO2; Gly(Nα-4-Cl-benzyl) = O=C(O)CNCc1ccc(Cl)cc1; N(4-MeOBn)Gly = COc1ccc(CNCC(=O)O)cc1; X3 = CC(c1ccccc1)N(CC(=O)[*:2])[*:1]; Gly(NCH2CH2Ph) = O=C(O)CNCCc1ccccc1; Gly(N-(CH2)3OMe) = COCCCNCC(=O)O; Nrpe = C[C@@H](NCC(=O)O)c1ccccc1; Gly(N-propargyl) = C#CCNCC(=O)O; Gly(N-cPent) = O=C(O)CNC1CCCC1

tested on: HCC4017; assay: Cytotoxicity against human HCC4017 cells assessed as reduction in cell viability at 20 uM after 24 hrs by MTS assay; format: functional, cell-based
In short: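 HCC4017 cells (RPMI, 5% FBS) and HBEC-3KT normal lung cells (KSFM with recombinant human EGF and bovine pituitary extract) were plated at 10 000 cells/well in triplicate and left to adhere overnight. They were exposed to 1 or 20 μM compound for 24 h. MTS reagent was then added for 2 h and absorbance read at 490 nm. Viability is % of untreated control wells.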

SMILES	Activity
COc1ccc(CN(CC(=O)N(CC(=O)N[C@@H](CCCCN)C(=O)N[C@H](CCCCN)C(=O)N[C@@H](CCSC)C(=O)NCCCC[C@H](NC(=O)[C@H](CCSC)NC(=O)[C@@H](CCCCN)NC(=O)[C@H](CCCCN)NC(=O)CN(Cc2ccc3c(c2)OCO3)C(=O)CN(Cc2ccc(OC)cc2)C(=O)CN(C(=O)CN(Cc2ccc3c(c2)OCO3)C(=O)CN[C@H](C)c2ccccc2)[C@H](C)c2ccccc2)C(N)=O)Cc2ccc3c(c2)OCO3)C(=O)CN(C(=O)CN(Cc2ccc3c(c2)OCO3)C(=O)CN[C@H](C)c2ccccc2)[C@H](C)c2ccccc2)cc1 (I: H-[Nrpe][Gly(N-piperonyl)][Nrpe][N(4-MeOBn)Gly][Gly(N-piperonyl)]K[dK]MK-NH2 / II: H-[Nrpe][Gly(N-piperonyl)][Nrpe][N(4-MeOBn)Gly][Gly(N-piperonyl)]K[dK]M; amide I:9-II:C)	Active
COc1ccc(CN(CC(=O)NC(C)C(=O)NC(CCCCN)C(=O)NC(CCCCN)C(=O)NC(CCSC)C(=O)NCCCCC(NC(=O)C(CCSC)NC(=O)C(CCCCN)NC(=O)C(CCCCN)NC(=O)C(C)NC(=O)CN(Cc2ccc(OC)cc2)C(=O)CN(C(=O)CN(Cc2ccc3c(c2)OCO3)C(=O)CNC(C)c2ccccc2)C(C)c2ccccc2)C(N)=O)C(=O)CN(C(=O)CN(Cc2ccc3c(c2)OCO3)C(=O)CNC(C)c2ccccc2)C(C)c2ccccc2)cc1 (stereo not drawn) (I: H-[X3][Gly(N-piperonyl)][X3][N(4-MeOBn)Gly]AKKMK-NH2 / II: H-[X3][Gly(N-piperonyl)][X3][N(4-MeOBn)Gly]AKKM; amide I:9-II:C; configuration not given here)	Active
COc1ccc(CN(CC(=O)NC(CC(=O)O)C(=O)NC(CCCCN)C(=O)NC(CCCCN)C(=O)NC(CCSC)C(=O)NCCCCC(NC(=O)C(CCSC)NC(=O)C(CCCCN)NC(=O)C(CCCCN)NC(=O)C(CC(=O)O)NC(=O)CN(Cc2ccc(OC)cc2)C(=O)CN(C(=O)CN(Cc2ccc3c(c2)OCO3)C(=O)CNC(C)c2ccccc2)C(C)c2ccccc2)C(N)=O)C(=O)CN(C(=O)CN(Cc2ccc3c(c2)OCO3)C(=O)CNC(C)c2ccccc2)C(C)c2ccccc2)cc1 (stereo not drawn) (I: H-[X3][Gly(N-piperonyl)][X3][N(4-MeOBn)Gly]DKKMK-NH2 / II: H-[X3][Gly(N-piperonyl)][X3][N(4-MeOBn)Gly]DKKM; amide I:9-II:C; configuration not given here)	inactive
COc1ccc(CN(CC(=O)NC(CC(C)C)C(=O)NC(CCCCN)C(=O)NC(CCCCN)C(=O)NC(CCSC)C(=O)NCCCCC(NC(=O)C(CCSC)NC(=O)C(CCCCN)NC(=O)C(CCCCN)NC(=O)C(CC(C)C)NC(=O)CN(Cc2ccc(OC)cc2)C(=O)CN(C(=O)CN(Cc2ccc3c(c2)OCO3)C(=O)CNC(C)c2ccccc2)C(C)c2ccccc2)C(N)=O)C(=O)CN(C(=O)CN(Cc2ccc3c(c2)OCO3)C(=O)CNC(C)c2ccccc2)C(C)c2ccccc2)cc1 (stereo not drawn) (I: H-[X3][Gly(N-piperonyl)][X3][N(4-MeOBn)Gly]LKKMK-NH2 / II: H-[X3][Gly(N-piperonyl)][X3][N(4-MeOBn)Gly]LKKM; amide I:9-II:C; configuration not given here)	Active
COc1ccc(CN(CC(=O)N2CCCC2C(=O)NC(CCCCN)C(=O)NC(CCCCN)C(=O)NC(CCSC)C(=O)NCCCCC(NC(=O)C(CCSC)NC(=O)C(CCCCN)NC(=O)C(CCCCN)NC(=O)C2CCCN2C(=O)CN(Cc2ccc(OC)cc2)C(=O)CN(C(=O)CN(Cc2ccc3c(c2)OCO3)C(=O)CNC(C)c2ccccc2)C(C)c2ccccc2)C(N)=O)C(=O)CN(C(=O)CN(Cc2ccc3c(c2)OCO3)C(=O)CNC(C)c2ccccc2)C(C)c2ccccc2)cc1 (stereo not drawn) (I: H-[X3][Gly(N-piperonyl)][X3][N(4-MeOBn)Gly]PKKMK-NH2 / II: H-[X3][Gly(N-piperonyl)][X3][N(4-MeOBn)Gly]PKKM; amide I:9-II:C; configuration not given here)	Active
COc1ccc(CN(CC(=O)NC(C(=O)NC(CCCCN)C(=O)NC(CCCCN)C(=O)NC(CCSC)C(=O)NCCCCC(NC(=O)C(CCSC)NC(=O)C(CCCCN)NC(=O)C(CCCCN)NC(=O)C(NC(=O)CN(Cc2ccc(OC)cc2)C(=O)CN(C(=O)CN(Cc2ccc3c(c2)OCO3)C(=O)CNC(C)c2ccccc2)C(C)c2ccccc2)C(C)C)C(N)=O)C(C)C)C(=O)CN(C(=O)CN(Cc2ccc3c(c2)OCO3)C(=O)CNC(C)c2ccccc2)C(C)c2ccccc2)cc1 (stereo not drawn) (I: H-[X3][Gly(N-piperonyl)][X3][N(4-MeOBn)Gly]VKKMK-NH2 / II: H-[X3][Gly(N-piperonyl)][X3][N(4-MeOBn)Gly]VKKM; amide I:9-II:C; configuration not given here)	Active
COc1ccc(CN(CC(=O)NC(Cc2ccc(O)cc2)C(=O)NC(CCCCN)C(=O)NC(CCCCN)C(=O)NC(CCSC)C(=O)NCCCCC(NC(=O)C(CCSC)NC(=O)C(CCCCN)NC(=O)C(CCCCN)NC(=O)C(Cc2ccc(O)cc2)NC(=O)CN(Cc2ccc(OC)cc2)C(=O)CN(C(=O)CN(Cc2ccc3c(c2)OCO3)C(=O)CNC(C)c2ccccc2)C(C)c2ccccc2)C(N)=O)C(=O)CN(C(=O)CN(Cc2ccc3c(c2)OCO3)C(=O)CNC(C)c2ccccc2)C(C)c2ccccc2)cc1 (stereo not drawn) (I: H-[X3][Gly(N-piperonyl)][X3][N(4-MeOBn)Gly]YKKMK-NH2 / II: H-[X3][Gly(N-piperonyl)][X3][N(4-MeOBn)Gly]YKKM; amide I:9-II:C; configuration not given here)	Active
COCCCN(CC(=O)NC(CCCCN)C(=O)NC(CCCCN)C(=O)NC(CCSC)C(=O)NCCCCC(NC(=O)C(CCSC)NC(=O)C(CCCCN)NC(=O)C(CCCCN)NC(=O)CN(CCCOC)C(=O)CN(Cc1ccc(OC)cc1)C(=O)CN(C(=O)CN(Cc1ccc2c(c1)OCO2)C(=O)CNC(C)c1ccccc1)C(C)c1ccccc1)C(N)=O)C(=O)CN(Cc1ccc(OC)cc1)C(=O)CN(C(=O)CN(Cc1ccc2c(c1)OCO2)C(=O)CNC(C)c1ccccc1)C(C)c1ccccc1 (stereo not drawn) (I: H-[X3][Gly(N-piperonyl)][X3][N(4-MeOBn)Gly][Gly(N-(CH2)3OMe)]KKMK-NH2 / II: H-[X3][Gly(N-piperonyl)][X3][N(4-MeOBn)Gly][Gly(N-(CH2)3OMe)]KKM; amide I:9-II:C; configuration not given here)	Active
COc1ccc(CN(CC(=O)N(CCc2ccc(Cl)cc2)CC(=O)NC(CCCCN)C(=O)NC(CCCCN)C(=O)NC(CCSC)C(=O)NCCCCC(NC(=O)C(CCSC)NC(=O)C(CCCCN)NC(=O)C(CCCCN)NC(=O)CN(CCc2ccc(Cl)cc2)C(=O)CN(Cc2ccc(OC)cc2)C(=O)CN(C(=O)CN(Cc2ccc3c(c2)OCO3)C(=O)CNC(C)c2ccccc2)C(C)c2ccccc2)C(N)=O)C(=O)CN(C(=O)CN(Cc2ccc3c(c2)OCO3)C(=O)CNC(C)c2ccccc2)C(C)c2ccccc2)cc1 (stereo not drawn) (I: H-[X3][Gly(N-piperonyl)][X3][N(4-MeOBn)Gly][Gly(N-CH2CH2C6H4-4Cl)]KKMK-NH2 / II: H-[X3][Gly(N-piperonyl)][X3][N(4-MeOBn)Gly][Gly(N-CH2CH2C6H4-4Cl)]KKM; amide I:9-II:C; configuration not given here)	Active
COc1ccc(CN(CC(=O)N(CC(=O)NC(CCCCN)C(=O)NC(CCCCN)C(=O)NC(CCSC)C(=O)NCCCCC(NC(=O)C(CCSC)NC(=O)C(CCCCN)NC(=O)C(CCCCN)NC(=O)CN(C(=O)CN(Cc2ccc(OC)cc2)C(=O)CN(C(=O)CN(Cc2ccc3c(c2)OCO3)C(=O)CNC(C)c2ccccc2)C(C)c2ccccc2)C2CCCC2)C(N)=O)C2CCCC2)C(=O)CN(C(=O)CN(Cc2ccc3c(c2)OCO3)C(=O)CNC(C)c2ccccc2)C(C)c2ccccc2)cc1 (stereo not drawn) (I: H-[X3][Gly(N-piperonyl)][X3][N(4-MeOBn)Gly][Gly(N-cPent)]KKMK-NH2 / II: H-[X3][Gly(N-piperonyl)][X3][N(4-MeOBn)Gly][Gly(N-cPent)]KKM; amide I:9-II:C; configuration not given here)	Active
C#CCN(CC(=O)NC(CCCCN)C(=O)NC(CCCCN)C(=O)NC(CCSC)C(=O)NCCCCC(NC(=O)C(CCSC)NC(=O)C(CCCCN)NC(=O)C(CCCCN)NC(=O)CN(CC#C)C(=O)CN(Cc1ccc(OC)cc1)C(=O)CN(C(=O)CN(Cc1ccc2c(c1)OCO2)C(=O)CNC(C)c1ccccc1)C(C)c1ccccc1)C(N)=O)C(=O)CN(Cc1ccc(OC)cc1)C(=O)CN(C(=O)CN(Cc1ccc2c(c1)OCO2)C(=O)CNC(C)c1ccccc1)C(C)c1ccccc1 (stereo not drawn) (I: H-[X3][Gly(N-piperonyl)][X3][N(4-MeOBn)Gly][Gly(N-propargyl)]KKMK-NH2 / II: H-[X3][Gly(N-piperonyl)][X3][N(4-MeOBn)Gly][Gly(N-propargyl)]KKM; amide I:9-II:C; configuration not given here)	Active
COc1ccc(CN(CC(=O)N(CCc2ccccc2)CC(=O)NC(CCCCN)C(=O)NC(CCCCN)C(=O)NC(CCSC)C(=O)NCCCCC(NC(=O)C(CCSC)NC(=O)C(CCCCN)NC(=O)C(CCCCN)NC(=O)CN(CCc2ccccc2)C(=O)CN(Cc2ccc(OC)cc2)C(=O)CN(C(=O)CN(Cc2ccc3c(c2)OCO3)C(=O)CNC(C)c2ccccc2)C(C)c2ccccc2)C(N)=O)C(=O)CN(C(=O)CN(Cc2ccc3c(c2)OCO3)C(=O)CNC(C)c2ccccc2)C(C)c2ccccc2)cc1 (stereo not drawn) (I: H-[X3][Gly(N-piperonyl)][X3][N(4-MeOBn)Gly][Gly(NCH2CH2Ph)]KKMK-NH2 / II: H-[X3][Gly(N-piperonyl)][X3][N(4-MeOBn)Gly][Gly(NCH2CH2Ph)]KKM; amide I:9-II:C; configuration not given here)	Active
COc1ccc(CN(CC(=O)N(CC(=O)NC(CCCCN)C(=O)NC(CCCCN)C(=O)NC(CCSC)C(=O)NCCCCC(NC(=O)C(CCSC)NC(=O)C(CCCCN)NC(=O)C(CCCCN)NC(=O)CN(Cc2ccc(Cl)cc2)C(=O)CN(Cc2ccc(OC)cc2)C(=O)CN(C(=O)CN(Cc2ccc3c(c2)OCO3)C(=O)CNC(C)c2ccccc2)C(C)c2ccccc2)C(N)=O)Cc2ccc(Cl)cc2)C(=O)CN(C(=O)CN(Cc2ccc3c(c2)OCO3)C(=O)CNC(C)c2ccccc2)C(C)c2ccccc2)cc1 (stereo not drawn) (I: H-[X3][Gly(N-piperonyl)][X3][N(4-MeOBn)Gly][Gly(Nα-4-Cl-benzyl)]KKMK-NH2 / II: H-[X3][Gly(N-piperonyl)][X3][N(4-MeOBn)Gly][Gly(Nα-4-Cl-benzyl)]KKM; amide I:9-II:C; configuration not given here)	Active
